Laboratory results published in publication PMC6649664 (Cell host & microbe, 2019).

What was measured:
Format in all cases: cell-based
Mrgprb2 = molecular target: T1, Mrgprb2 (Mus musculus, UniProt Q3KNA1); assay: Calcium imaging / FLIPR EC50 determination in HEK293 cells expressing Mrgprb2; details: HEK293 cells stably expressing Mrgprb2 and Gα15
T1 sequence (Q3KNA1 1-338): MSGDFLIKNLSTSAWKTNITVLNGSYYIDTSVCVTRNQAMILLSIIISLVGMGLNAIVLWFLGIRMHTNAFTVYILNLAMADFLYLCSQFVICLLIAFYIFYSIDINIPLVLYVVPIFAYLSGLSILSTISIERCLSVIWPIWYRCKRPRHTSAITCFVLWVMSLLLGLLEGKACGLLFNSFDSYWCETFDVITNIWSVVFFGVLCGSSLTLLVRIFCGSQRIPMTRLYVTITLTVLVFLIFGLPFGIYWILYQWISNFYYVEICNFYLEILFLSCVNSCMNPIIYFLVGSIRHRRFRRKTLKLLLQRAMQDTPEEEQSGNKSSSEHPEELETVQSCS
Procedure, shortened: (§1)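 HEK293 cells stably co-expressing Gα15 with the receptor were seeded at 4 × 10^4 cells/well and cultured overnight. After dye loading for 60 min at 37°C and 15 min recovery at RT, fluorescence was recorded on a Flexstation for 120 s. Compound, dissolved in HBSS+HEPES, was added as a 3X solution at 30 s. Response was taken as maximum minus minimum signal, averaged from duplicate wells. EC50 was fitted per trial after normalising to that trial's peak response.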

MRGPRX2 = molecular target: T2, MRGPRX2 (Homo sapiens, UniProt Q96LB1); assay: Calcium imaging / FLIPR EC50 determination in HEK293 cells expressing MRGPRX2; details: HEK293 cells stably expressing MRGPRX2 and Gα15
T2 sequence (Q96LB1 1-330): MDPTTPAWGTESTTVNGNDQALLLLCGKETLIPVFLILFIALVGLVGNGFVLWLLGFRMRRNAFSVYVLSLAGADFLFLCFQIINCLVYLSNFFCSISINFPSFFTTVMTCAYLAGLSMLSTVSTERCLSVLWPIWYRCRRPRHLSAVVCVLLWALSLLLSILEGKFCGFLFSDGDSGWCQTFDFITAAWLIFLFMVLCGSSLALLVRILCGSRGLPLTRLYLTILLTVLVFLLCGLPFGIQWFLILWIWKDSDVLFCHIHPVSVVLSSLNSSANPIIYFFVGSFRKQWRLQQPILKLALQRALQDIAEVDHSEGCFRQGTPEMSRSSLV
Procedure, shortened: as §1

LAD2 human mast cells = assay: Mast cell degranulation assay; details: 30 min at 37°C
Procedure, shortened: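 LAD2 cells were washed and resuspended at 0.5 × 10^6 cells/mL in 0.4% BSA-HEPES buffer, then exposed to compound for 30 min at 37°C in 5% CO2. β-Hexosaminidase was measured in supernatants and in 0.1% Triton X-100 lysates by p-nitrophenyl N-acetyl-β-D-glucosamide hydrolysis in 0.1 M sodium citrate (pH 4.5) for 90 min at 37°C. Release is expressed as percent of total content.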

With autoinducer-2 [AI-2] the “activation of Mrgprb2-HEK cells (Ca2+ mobilization)” value (Mrgprb2) was “did not activate”, the “activation of MRGPRX2-HEK cells (Ca2+ mobilization)” value (MRGPRX2) was “did not activate” and the β-hexosaminidase release (LAD2 human mast cells) was “did not activate”.

With competence stimulating peptide [CSP] the “activation of Mrgprb2-HEK cells (Ca2+ mobilization)” value (Mrgprb2) was “activated” and the “activation of MRGPRX2-HEK cells (Ca2+ mobilization)” value (MRGPRX2) was “activated”.
